This is an account of results in ChEMBL document CHEMBL1131052, “Bis-substituted malonic acid hydroxamate derivatives as inhibitors of human neutrophil collagenase (MMP8)” (J Med Chem, 1998).

Sequence of Neutrophil collagenase (P22894 whole entry, the tested form may be a part): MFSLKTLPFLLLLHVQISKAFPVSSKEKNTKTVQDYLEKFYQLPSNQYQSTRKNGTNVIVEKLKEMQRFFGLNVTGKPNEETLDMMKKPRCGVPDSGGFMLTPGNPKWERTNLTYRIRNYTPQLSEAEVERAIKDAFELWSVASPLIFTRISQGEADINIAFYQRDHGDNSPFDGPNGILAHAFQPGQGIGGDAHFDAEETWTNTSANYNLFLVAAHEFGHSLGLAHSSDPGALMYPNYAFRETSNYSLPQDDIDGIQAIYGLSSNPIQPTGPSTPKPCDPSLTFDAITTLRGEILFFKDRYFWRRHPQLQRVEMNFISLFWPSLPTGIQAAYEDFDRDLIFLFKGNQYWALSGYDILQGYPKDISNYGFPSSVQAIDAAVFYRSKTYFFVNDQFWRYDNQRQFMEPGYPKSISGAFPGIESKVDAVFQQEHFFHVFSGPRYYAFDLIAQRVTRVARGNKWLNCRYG

The assay addresses Neutrophil collagenase (Homo sapiens, UniProt P22894). The assay is described as follows: Inhibition of human neutrophil collagenase (Matrix metalloprotease-8). Put shortly:
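Catalytic domain of MMP8 (Phe79–Gly242) at 8 nM; fluorogenic substrate Dnp-Pro-Leu-Gly-Leu-Trp-Ala-D-Arg-NH2 at 1 × 10^-5 M; 10 mM CaCl2, 100 mM NaCl, 50 mM Tris/HCl pH 7.6, 25 °C. Initial hydrolysis rates were taken from the fluorescence rise at 350 nm over 100 s. IC50 values were fitted from these rates, and Ki values were derived from the kinetic data.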
The compound `CC(Cc1ccccc1)(C(=O)NO)C(=O)N1CCc2ccccc2C1` (stereo not given) registered a Ki of 8100 nM. In turn, `CCOC(=O)C(C)(Cc1ccccc1)C(=O)NO` (stereo not given) came in with a Ki of 11000 nM.

Compound `O=C(NO)C1(C(=O)NCCCc2ccccc2)Cc2ccccc2-c2ccccc2C1` came in with a Ki of 1900 nM. `CC(Cc1ccccc1)(C(=O)NO)C(=O)NCCCc1ccccc1` (stereo not given): affinity was put at a Ki of 240 nM. On to `CCOC(=O)C(C)(CC(C)C)C(=O)NO` (stereo not given), for which affinity was put at a Ki of 41000 nM. `CC(Cc1ccccc1)(C(=O)NO)C(=O)Nc1cccc2ccccc12` (stereo not given) had a Ki of 45000 nM. Then `O=C(NO)C1(C(=O)NCCCc2ccccc2)Cc2ccccc2C1`, with 300 nM; and `CC(Cc1ccccc1)(C(=O)NO)C(=O)NCCc1ccccc1` (stereo not given), with 9600 nM. Then `O=C(NO)C(O)(Cc1ccccc1)C(=O)NCc1ccccc1` (stereo not given), with 1900 nM. As for `CC(=O)NC(Cc1ccccc1)(C(=O)NO)C(=O)NCc1ccccc1` (stereo not given), the Ki came out at 2300 nM. The Ki values of the last two compounds are within 1.5-fold of each other.

`CC(Cc1ccccc1)(C(=O)NO)C(=O)NCc1ccc(C(=O)O)cc1` (stereo not given): the Ki is 41000 nM. Regarding `CC(Cc1ccccc1)(C(=O)NO)C(=O)NCCCCc1ccccc1` (stereo not given), the Ki is 380 nM. With `O=C(NO)C1(C(=O)NCc2ccccc2)Cc2ccccc2C1` the figure was 1500 nM. `CC(Cc1ccccc1)(C(=O)NO)C(=O)NCc1ccccc1` (stereo not given) gave a Ki of 1100 nM. The Ki values of the last two compounds are within 1.5-fold of each other. Consider `CC(Cc1ccccc1)(C(=O)NO)C(=O)Nc1ccccc1` (stereo not given), for which the affinity, expressed as Ki, was 44000 nM.

By Ki is commonly meant a measure of affinity in units of concentration, obtained from inhibition or displacement. Read a low Ki as tighter binding.
